Assay results from ChEMBL document CHEMBL1139823, “Rational design of conformationally restricted quinazolinone inhibitors of poly(ADP-ribose)polymerase” (Bioorg Med Chem Lett, 2007).
Each block holds one compound with its values, some of them ahead of it.

Tests used:
[1] = Drug level in mouse plasma at 32 mg/kg, po after 2.0 hrs; assay type: ADME, organism-based; parameters: dose 32 mg/kg, route oral
Summary of the method: (§1)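 Mice dosed orally at 32 mg/kg (n = 2). Compound levels in brain (µg/g tissue) and plasma (µg/mL) measured by ex vivo assay at 0.5 and 2.0 h after dosing.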

[2] = Drug level in mouse brain at 32 mg/kg, po after 2.0 hrs; assay type: ADME, organism-based; parameters: dose 32 mg/kg, route oral; settings: read-out: Drug uptake; summary of the method: as §1
[3] = Drug level in mouse plasma at 32 mg/kg, po after 0.5 hr; assay type: ADME, organism-based; parameters: dose 32 mg/kg, route oral; summary of the method: as §1
[4] = Metabolic stability assessed as Intrinsic clearance in human liver microsomes after 60 mins
[5] = target: Poly [ADP-ribose] polymerase 1 (Homo sapiens, UniProt P09874); experiment: Inhibition of human PARP1
Chain of Poly [ADP-ribose] polymerase 1 (P09874 whole entry): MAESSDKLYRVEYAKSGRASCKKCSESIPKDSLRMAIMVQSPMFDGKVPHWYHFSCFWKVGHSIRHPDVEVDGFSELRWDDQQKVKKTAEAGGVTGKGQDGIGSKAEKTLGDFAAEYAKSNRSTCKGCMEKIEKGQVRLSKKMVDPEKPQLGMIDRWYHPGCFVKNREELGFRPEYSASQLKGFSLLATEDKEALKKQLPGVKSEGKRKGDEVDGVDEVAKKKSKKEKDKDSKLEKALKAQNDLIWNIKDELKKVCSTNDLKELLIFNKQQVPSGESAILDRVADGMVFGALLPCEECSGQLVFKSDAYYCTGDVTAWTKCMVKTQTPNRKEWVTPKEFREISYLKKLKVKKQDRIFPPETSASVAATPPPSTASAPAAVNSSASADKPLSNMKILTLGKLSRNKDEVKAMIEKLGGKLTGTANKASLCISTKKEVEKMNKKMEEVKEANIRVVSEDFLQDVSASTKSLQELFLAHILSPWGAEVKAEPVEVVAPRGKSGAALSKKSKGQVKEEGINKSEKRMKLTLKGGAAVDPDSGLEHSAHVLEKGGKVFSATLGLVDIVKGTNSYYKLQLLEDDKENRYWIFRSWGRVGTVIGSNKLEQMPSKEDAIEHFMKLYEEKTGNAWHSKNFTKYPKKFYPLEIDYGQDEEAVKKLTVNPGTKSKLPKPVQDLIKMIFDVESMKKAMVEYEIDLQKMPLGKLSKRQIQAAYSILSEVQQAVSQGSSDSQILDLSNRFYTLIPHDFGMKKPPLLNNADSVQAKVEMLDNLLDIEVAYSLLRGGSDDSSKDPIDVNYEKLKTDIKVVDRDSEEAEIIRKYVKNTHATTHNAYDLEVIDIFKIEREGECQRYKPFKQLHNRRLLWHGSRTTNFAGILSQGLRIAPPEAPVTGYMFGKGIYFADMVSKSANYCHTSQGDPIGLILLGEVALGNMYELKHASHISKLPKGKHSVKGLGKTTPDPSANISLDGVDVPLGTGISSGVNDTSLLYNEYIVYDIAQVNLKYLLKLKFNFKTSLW

[6] = Metabolic stability assessed as Intrinsic clearance in mouse liver microsomes after 60 mins
[7] = Drug level in mouse brain at 32 mg/kg, po after 0.5 hr; assay type: ADME, organism-based; parameters: dose 32 mg/kg, route oral; settings: read-out: Drug uptake; summary of the method: as §1

Structure (SMILES): O=c1[nH]c(C2=CC(N3CC=C(c4ccc(F)cc4)CC3)CC2)nc2c(Cl)cccc12 (configuration not stated)
- concentration at 2 h [1]: 17700 ng/mL
- concentration at 2 h [2]: 900 ng/g
- concentration at 0.5 h [3]: 15200 ng/mL
- CLint scaled at 1 h [4]: 54 mL/min/kg
- IC50 [5]: 36 nM
- CLint scaled at 1 h [6]: 1330 mL/min/kg
- concentration at 0.5 h [7]: 400 ng/g

Structure (SMILES): Cc1cccc2c(=O)[nH]c(CCCN3CC=C(c4ccc(Cl)cc4)CC3)nc12
- IC50 [5]: 16 nM

Structure (SMILES): O=c1[nH]c(C2=C[C@@H](N3CCC(c4ccccc4)CC3)CC2)nc2c(Cl)cccc12
- concentration at 2 h [1]: 4400 ng/mL
- concentration at 2 h [2]: 18100 ng/g
- concentration at 0.5 h [3]: 8700 ng/mL
- CLint scaled at 1 h [4]: 22 mL/min/kg
- IC50 [5]: 8.7 nM
- CLint scaled at 1 h [6]: 1160 mL/min/kg
- concentration at 0.5 h [7]: 19800 ng/g

Structure (SMILES): O=c1[nH]c(C2CCC(N3CCC(c4ccccc4)CC3)C2)nc2ccccc12 (stereo in doubt; cis)
- IC50 [5]: 435 nM

Structure (SMILES): O=c1[nH]c(N2CC(N3CC=C(c4ccccc4)CC3)C2)nc2ccccc12
- IC50 [5]: 504 nM

Structure (SMILES): O=c1[nH]c([C@H]2CC[C@H](N3CC=C(c4ccccc4)CC3)CC2)nc2ccccc12
- IC50 [5]: 8400 nM

Structure (SMILES): Cc1cccc2c(=O)[nH]c(CCCN3CC=C(c4ccc(F)cc4)CC3)nc12
- IC50 [5]: 8 nM

Structure (SMILES): O=c1[nH]c(C2CCCC(N3CC=C(c4ccccc4)CC3)C2)nc2ccccc12 (racemic)
- IC50 [5]: 1800 nM

Structure (SMILES): O=c1[nH]c(C2=C[C@H](N3CC=C(c4ccccc4)CC3)CC2)nc2c(Cl)cccc12
- IC50 [5]: 286 nM

Structure (SMILES): Cc1cccc2c(=O)[nH]c(C3=CC(N4CC=C(c5ccc(F)cc5)CC4)CC3)nc12 (configuration not stated)
- IC50 [5]: 25 nM

Structure (SMILES): O=c1[nH]c(CCCN2CC=C(c3ccccc3)CC2)nc2c(Cl)cccc12
- concentration at 2 h [1]: 1200 ng/mL
- concentration at 2 h [2]: 8400 ng/g
- concentration at 0.5 h [3]: 1300 ng/mL
- concentration at 0.5 h [7]: 8000 ng/g

Structure (SMILES): O=c1[nH]c(CCCN2CC=C(c3ccc(F)cc3)CC2)nc2ccccc12
- IC50 [5]: 16 nM

- IC50 [5]: 47 nM
Structure (SMILES): O=c1[nH]c(CCCN2CCC(c3ccc(F)cc3)CC2)nc2c(Cl)cccc12

Structure (SMILES): O=c1[nH]c(N2CCC(N3CC=C(c4ccccc4)CC3)C2)nc2ccccc12 (configuration not stated)
- IC50 [5]: 300 nM

- concentration at 2 h [1]: > 20400 ng/mL
- concentration at 2 h [2]: 2200 ng/g
- concentration at 0.5 h [3]: > 20100 ng/mL
- IC50 [5]: 25 nM
- concentration at 0.5 h [7]: 1300 ng/g
Structure (SMILES): O=c1[nH]c(C2=CC(N3CCN(c4ccc(Cl)cc4)CC3)CC2)nc2ccccc12 (configuration not stated)

Structure (SMILES): O=c1[nH]c(CCCN2CC=C(c3ccc(Cl)cc3)CC2)nc2ccccc12
- IC50 [5]: 8.9 nM

Structure (SMILES): O=c1[nH]c(C2=CC(N3CC=C(c4ccc(F)cc4)CC3)CC2)nc2ccccc12 (configuration not stated)
- IC50 [5]: 18 nM

Structure (SMILES): O=c1[nH]c(C2=C[C@@H](N3CC=C(c4ccccc4)CC3)CC2)nc2c(Cl)cccc12
- concentration at 2 h [1]: 18100 ng/mL
- concentration at 2 h [2]: 3000 ng/g
- concentration at 0.5 h [3]: 17100 ng/mL
- IC50 [5]: 15 nM
- concentration at 0.5 h [7]: 2000 ng/g

- concentration at 2 h [1]: 11300 ng/mL
- concentration at 2 h [2]: 12500 ng/g
- concentration at 0.5 h [3]: 13600 ng/mL
- CLint scaled at 1 h [4]: 17 mL/min/kg
- IC50 [5]: 35 nM
- CLint scaled at 1 h [6]: 686 mL/min/kg
- concentration at 0.5 h [7]: 6700 ng/g
Structure (SMILES): O=c1[nH]c(C2=C[C@@H](N3CCC(c4ccc(F)cc4)CC3)CC2)nc2c(Cl)cccc12

Structure (SMILES): O=c1[nH]c(C2=CC(N3CC=C(c4ccccc4)CC3)CCC2)nc2ccccc12 (configuration not stated)
- IC50 [5]: 160 nM

- IC50 [5]: 257 nM
Structure (SMILES): O=c1[nH]c(C2=C[C@H](N3CCC(c4ccc(F)cc4)CC3)CC2)nc2c(Cl)cccc12

- IC50 [5]: 25 nM
Structure (SMILES): O=c1[nH]c(C2=CC(N3CCN(c4ccc(F)cc4)CC3)CC2)nc2c(Cl)cccc12 (configuration not stated)

Structure (SMILES): O=c1[nH]c(C2CCC(N3CCC(c4ccccc4)CC3)C2)nc2ccccc12 (stereo in doubt; trans)
- IC50 [5]: 555 nM

- IC50 [5]: 12 nM
Structure (SMILES): Cc1cccc2c(=O)[nH]c(C3=CC(N4CCN(c5ccc(Cl)cc5)CC4)CC3)nc12 (configuration not stated)

Structure (SMILES): O=c1[nH]c(CCCN2CC=C(c3ccc(F)cc3)CC2)nc2c(Cl)cccc12
- concentration at 2 h [1]: 1200 ng/mL
- concentration at 2 h [2]: 2800 ng/g
- concentration at 0.5 h [3]: 1900 ng/mL
- CLint scaled at 1 h [6]: 3910 mL/min/kg
- concentration at 0.5 h [7]: 8400 ng/g

- IC50 [5]: 46 nM
Structure (SMILES): Cc1cccc2c(=O)[nH]c(C3=CC(N4CCC(c5ccc(Cl)cc5)CC4)CC3)nc12 (configuration not stated)

- IC50 [5]: 30 nM
Structure (SMILES): Cc1cccc2c(=O)[nH]c(C3=CC(N4CCC(c5ccc(F)cc5)CC4)CC3)nc12 (configuration not stated)

Structure (SMILES): O=c1[nH]c(C2=CC(N3CC=C(c4ccccc4)CC3)CC2)nc2ccccc12 (racemic)
- IC50 [5]: 16 nM

Structure (SMILES): O=c1[nH]c([C@H]2CC[C@@H](N3CC=C(c4ccccc4)CC3)CC2)nc2ccccc12
- IC50 [5]: 1600 nM

- concentration at 2 h [1]: 9400 ng/mL
- concentration at 2 h [2]: 3900 ng/g
- concentration at 0.5 h [3]: 12500 ng/mL
- IC50 [5]: 103 nM
- concentration at 0.5 h [7]: 11600 ng/g
Structure (SMILES): O=c1[nH]c(CCCN2CCC(c3ccccc3)CC2)nc2c(Cl)cccc12
